Reference: ChEMBL document CHEMBL4118126, “An orally available, brain-penetrant CAMKK2 inhibitor reduces food intake in rodent model” (Bioorg Med Chem Lett, 2018)
Values after ≈ are worked out from the molar mass of the structure shown.

Experiments:
[1] = Solubility of the compound in pH 7.4 phosphate buffer saline after 1 hr by chemiluminescence nitrogen detection method; format: physicochemical; conditions: phosphate buffered saline
Summary of the method: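 Kinetic solubility: 10 mM DMSO stock diluted 1:20 into 10 mM phosphate-buffered saline pH 7.4, equilibrated 1 h at RT, filtered, and filtrate quantified by calibrated flow-injection chemiluminescent nitrogen detection.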

[2] = biological target: Calcium/calmodulin-dependent protein kinase kinase 2 (Mus musculus, UniProt Q8C078); assay: Inhibition of CAMKK2 in mouse N39 cells assessed as decrease in AMPKalpha phosphorylation at T172 preincubated for 80 mins followed by […] addition by ELISA; format: cell-based
Summary of the method: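 Mouse N39 cells seeded ~1000 cells/well, cultured overnight at 37°C, 5% CO2, then exposed to compound in DMSO for 80 min before ionomycin stimulation ([…] as added). Cells were lysed in extraction buffer for 30 min on ice, then diluted into ice-cold lysis buffer containing protease and phosphatase inhibitors for MSD read-out.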

[3] = biological target: Calcium/calmodulin-dependent protein kinase kinase 2 (Homo sapiens, UniProt Q96RR4); assay: Inhibition of full-length human GST-tagged CAMKK2 using 5FAM-AKPKGNKDYHLQTCCGSLAYRRR-amide as substrate preincubated for 30 mins followed by substrate addition measured after 120 mins by fluorescence polarization assay
Insulin receptor = Insulin receptor (Homo sapiens, UniProt P06213); assay: Inhibition of INSR (unknown origin); conditions: read-out: pIC50 (converted)
[4] = biological target: Mitogen-activated protein kinase 8 (Homo sapiens, UniProt P45983); assay: Inhibition of JNK1 (unknown origin)
[5] = biological target: T1, Inhibitor of nuclear factor kappa-B kinase subunit alpha (Homo sapiens, UniProt O15111); assay: Inhibition of IKK1 (unknown origin)
T1 sequence (O15111 whole entry): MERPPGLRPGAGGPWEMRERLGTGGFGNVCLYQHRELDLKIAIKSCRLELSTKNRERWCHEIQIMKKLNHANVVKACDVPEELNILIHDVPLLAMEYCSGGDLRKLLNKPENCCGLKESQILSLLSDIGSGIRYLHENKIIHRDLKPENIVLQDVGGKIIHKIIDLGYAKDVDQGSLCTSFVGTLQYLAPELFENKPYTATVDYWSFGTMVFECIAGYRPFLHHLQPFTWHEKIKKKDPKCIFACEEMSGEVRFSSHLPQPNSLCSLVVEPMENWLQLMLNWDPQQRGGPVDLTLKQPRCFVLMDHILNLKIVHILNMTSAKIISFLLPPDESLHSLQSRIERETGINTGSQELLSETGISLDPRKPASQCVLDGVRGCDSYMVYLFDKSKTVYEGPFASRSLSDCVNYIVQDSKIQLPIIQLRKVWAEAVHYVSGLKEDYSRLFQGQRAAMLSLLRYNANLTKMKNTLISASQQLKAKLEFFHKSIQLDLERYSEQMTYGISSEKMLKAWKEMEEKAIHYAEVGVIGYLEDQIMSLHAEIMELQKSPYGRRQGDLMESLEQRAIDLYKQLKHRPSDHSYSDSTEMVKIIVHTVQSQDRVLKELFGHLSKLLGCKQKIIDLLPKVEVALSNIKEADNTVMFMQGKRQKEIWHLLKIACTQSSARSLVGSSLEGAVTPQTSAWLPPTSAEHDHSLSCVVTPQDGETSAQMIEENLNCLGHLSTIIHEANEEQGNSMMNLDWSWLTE

[6] = biological target: Phosphatidylinositol 4,5-bisphosphate 3-kinase catalytic subunit gamma isoform (Homo sapiens, UniProt P48736); assay: Inhibition of PI3Kgamma (unknown origin)
[7] = biological target: Glycogen synthase kinase-3 beta (Homo sapiens, UniProt P49841); assay: Inhibition of GSK3beta (unknown origin)
Glycogen synthase kinase-3 beta, sequence (P49841 whole entry): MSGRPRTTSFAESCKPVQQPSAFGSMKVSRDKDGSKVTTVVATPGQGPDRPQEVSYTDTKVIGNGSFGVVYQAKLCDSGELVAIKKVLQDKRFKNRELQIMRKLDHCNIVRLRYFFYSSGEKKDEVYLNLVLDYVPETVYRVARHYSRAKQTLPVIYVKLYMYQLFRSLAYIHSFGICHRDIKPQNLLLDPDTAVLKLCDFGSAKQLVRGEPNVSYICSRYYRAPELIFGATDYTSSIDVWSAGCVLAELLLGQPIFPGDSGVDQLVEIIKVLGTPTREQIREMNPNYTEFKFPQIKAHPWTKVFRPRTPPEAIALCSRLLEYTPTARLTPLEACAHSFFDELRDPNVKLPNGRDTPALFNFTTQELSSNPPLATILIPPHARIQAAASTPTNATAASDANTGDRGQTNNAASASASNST

Insulin receptor, sequence (P06213 28-758 limits assumed): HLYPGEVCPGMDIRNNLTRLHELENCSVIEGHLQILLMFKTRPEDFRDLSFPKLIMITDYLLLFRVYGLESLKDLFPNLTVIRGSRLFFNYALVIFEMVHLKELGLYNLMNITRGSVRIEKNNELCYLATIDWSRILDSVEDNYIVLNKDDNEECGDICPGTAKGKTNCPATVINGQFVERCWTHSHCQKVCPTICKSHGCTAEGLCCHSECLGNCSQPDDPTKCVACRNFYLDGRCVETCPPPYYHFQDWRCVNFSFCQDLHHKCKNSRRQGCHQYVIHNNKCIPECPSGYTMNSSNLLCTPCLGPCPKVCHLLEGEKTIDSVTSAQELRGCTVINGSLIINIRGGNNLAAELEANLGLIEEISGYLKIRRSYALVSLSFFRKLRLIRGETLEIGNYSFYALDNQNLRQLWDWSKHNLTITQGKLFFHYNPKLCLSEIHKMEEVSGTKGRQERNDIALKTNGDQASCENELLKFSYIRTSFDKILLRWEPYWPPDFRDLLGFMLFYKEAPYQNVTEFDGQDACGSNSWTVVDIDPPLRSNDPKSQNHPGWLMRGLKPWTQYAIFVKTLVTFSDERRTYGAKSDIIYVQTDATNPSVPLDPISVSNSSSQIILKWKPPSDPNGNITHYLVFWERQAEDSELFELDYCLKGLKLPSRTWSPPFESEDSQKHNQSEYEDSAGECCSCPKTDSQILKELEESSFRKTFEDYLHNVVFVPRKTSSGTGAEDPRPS
Insulin receptor, sequence (P06213 763-1382 limits assumed): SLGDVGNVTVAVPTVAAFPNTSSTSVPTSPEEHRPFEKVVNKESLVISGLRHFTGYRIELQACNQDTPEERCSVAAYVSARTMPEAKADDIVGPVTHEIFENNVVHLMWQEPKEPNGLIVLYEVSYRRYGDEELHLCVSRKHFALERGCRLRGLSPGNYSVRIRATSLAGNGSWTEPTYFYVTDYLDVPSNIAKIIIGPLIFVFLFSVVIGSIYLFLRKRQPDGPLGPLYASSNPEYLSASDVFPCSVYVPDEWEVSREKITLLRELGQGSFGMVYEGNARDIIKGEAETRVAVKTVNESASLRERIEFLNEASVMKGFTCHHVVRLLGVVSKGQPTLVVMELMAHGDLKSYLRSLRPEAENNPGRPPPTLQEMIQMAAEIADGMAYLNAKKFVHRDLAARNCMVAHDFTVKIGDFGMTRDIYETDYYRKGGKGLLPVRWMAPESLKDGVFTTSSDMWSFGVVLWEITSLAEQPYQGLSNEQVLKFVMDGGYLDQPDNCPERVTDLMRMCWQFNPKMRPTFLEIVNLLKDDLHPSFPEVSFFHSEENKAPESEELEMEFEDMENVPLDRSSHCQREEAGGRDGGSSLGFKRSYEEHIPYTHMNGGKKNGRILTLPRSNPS
Calcium/calmodulin-dependent protein kinase kinase 2 (Mus musculus, UniProt Q8C078), sequence (Q8C078 whole entry): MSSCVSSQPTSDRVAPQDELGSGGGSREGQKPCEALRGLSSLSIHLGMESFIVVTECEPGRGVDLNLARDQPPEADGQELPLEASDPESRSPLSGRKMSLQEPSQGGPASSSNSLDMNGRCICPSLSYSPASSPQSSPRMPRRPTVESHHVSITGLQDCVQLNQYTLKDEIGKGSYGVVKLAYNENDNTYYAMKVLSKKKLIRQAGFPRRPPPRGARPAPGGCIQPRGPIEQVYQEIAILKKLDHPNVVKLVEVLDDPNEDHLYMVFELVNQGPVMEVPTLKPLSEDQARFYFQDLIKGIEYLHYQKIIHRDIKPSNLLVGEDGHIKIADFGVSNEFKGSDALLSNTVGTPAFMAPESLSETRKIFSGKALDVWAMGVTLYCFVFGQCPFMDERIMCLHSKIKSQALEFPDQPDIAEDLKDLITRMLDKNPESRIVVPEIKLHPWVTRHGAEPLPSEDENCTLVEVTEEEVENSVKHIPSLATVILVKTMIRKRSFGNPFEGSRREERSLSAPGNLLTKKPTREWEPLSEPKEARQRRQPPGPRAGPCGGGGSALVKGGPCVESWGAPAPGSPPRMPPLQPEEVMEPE
Mitogen-activated protein kinase 8, sequence (P45983 whole entry): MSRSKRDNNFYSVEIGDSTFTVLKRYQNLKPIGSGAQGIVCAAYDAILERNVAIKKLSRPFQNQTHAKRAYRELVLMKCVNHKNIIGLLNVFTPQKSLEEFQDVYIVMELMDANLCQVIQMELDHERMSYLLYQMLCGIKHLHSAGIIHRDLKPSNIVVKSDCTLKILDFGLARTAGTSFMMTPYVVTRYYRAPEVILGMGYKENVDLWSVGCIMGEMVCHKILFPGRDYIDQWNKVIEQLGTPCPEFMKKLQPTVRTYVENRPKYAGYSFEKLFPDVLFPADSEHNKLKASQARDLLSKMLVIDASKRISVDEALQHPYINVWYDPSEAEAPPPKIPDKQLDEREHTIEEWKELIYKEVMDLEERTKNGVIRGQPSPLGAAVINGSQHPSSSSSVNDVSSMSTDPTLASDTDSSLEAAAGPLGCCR
Calcium/calmodulin-dependent protein kinase kinase 2 (Homo sapiens, UniProt Q96RR4), sequence (Q96RR4 whole entry): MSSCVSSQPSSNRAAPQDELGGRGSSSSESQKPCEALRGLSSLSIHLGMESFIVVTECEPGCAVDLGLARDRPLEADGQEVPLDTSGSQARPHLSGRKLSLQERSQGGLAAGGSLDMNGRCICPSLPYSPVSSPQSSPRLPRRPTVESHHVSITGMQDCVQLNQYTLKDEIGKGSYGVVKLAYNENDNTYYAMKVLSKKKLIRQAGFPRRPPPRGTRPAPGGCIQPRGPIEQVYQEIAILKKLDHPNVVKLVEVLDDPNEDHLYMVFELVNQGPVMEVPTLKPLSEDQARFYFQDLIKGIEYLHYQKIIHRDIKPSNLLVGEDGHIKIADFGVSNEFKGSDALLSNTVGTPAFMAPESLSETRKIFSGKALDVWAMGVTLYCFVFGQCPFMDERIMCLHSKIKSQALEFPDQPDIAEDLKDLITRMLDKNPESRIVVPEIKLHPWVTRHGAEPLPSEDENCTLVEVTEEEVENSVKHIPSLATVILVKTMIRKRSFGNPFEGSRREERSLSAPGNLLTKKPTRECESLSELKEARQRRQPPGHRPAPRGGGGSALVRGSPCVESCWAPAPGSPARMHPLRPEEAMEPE
Phosphatidylinositol 4,5-bisphosphate 3-kinase catalytic subunit gamma isoform, sequence (P48736 whole entry, canonical isoform): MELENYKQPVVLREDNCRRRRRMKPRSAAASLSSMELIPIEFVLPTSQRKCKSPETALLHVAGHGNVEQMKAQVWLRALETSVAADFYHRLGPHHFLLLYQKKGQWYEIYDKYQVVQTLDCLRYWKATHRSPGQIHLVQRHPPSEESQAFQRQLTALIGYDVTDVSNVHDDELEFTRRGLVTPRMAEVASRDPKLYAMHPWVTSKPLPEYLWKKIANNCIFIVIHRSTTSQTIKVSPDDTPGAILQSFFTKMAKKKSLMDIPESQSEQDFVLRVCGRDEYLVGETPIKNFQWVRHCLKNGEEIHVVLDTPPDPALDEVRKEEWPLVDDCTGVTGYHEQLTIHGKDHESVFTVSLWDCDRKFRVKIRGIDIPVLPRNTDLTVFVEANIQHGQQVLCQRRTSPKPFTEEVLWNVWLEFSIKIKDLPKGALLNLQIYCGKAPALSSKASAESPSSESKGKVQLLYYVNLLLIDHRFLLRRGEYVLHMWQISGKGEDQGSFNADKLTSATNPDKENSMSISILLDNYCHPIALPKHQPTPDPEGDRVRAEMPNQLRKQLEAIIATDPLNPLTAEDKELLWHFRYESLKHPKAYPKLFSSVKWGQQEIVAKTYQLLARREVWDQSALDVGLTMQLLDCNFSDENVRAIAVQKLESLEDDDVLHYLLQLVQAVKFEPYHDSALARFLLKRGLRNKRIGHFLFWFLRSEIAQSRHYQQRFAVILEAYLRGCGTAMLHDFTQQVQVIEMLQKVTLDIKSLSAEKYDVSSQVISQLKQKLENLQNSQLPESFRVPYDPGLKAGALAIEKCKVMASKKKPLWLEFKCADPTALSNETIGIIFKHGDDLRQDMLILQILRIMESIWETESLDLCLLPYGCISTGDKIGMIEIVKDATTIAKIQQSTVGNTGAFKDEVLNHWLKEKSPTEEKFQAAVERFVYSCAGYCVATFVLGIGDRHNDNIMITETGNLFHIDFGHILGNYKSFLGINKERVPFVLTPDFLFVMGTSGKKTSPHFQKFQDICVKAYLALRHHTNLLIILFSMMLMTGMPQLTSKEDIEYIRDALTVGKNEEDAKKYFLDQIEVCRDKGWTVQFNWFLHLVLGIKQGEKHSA

Structure (SMILES)	solubility at 1 h [1]	IC50 [2]	IC50 [3]	IC50 (Insulin receptor)	IC50 [4]	IC50 [5]	IC50 [6]	IC50 [7]
Cc1cc(OCCN2CCOCC2)ccc1-c1cc2c(-c3ccc(C(N)=O)cc3)ccnc2[nH]1	11 µM (≈ 5.02 µg/mL)	0.158 µM	0.00158 µM	1.26 µM	0.2 µM	0.126 µM		
CN(C)Cc1cccc(-c2cc3c(-c4ccc(C(N)=O)cc4)ccnc3[nH]2)c1	56 µM (≈ 20.7 µg/mL)	0.126 µM	0.00398 to 0.0316 µM	0.631 µM	0.631 µM	0.0794 µM		
CN(C)CCCNC(=O)c1ccc(-c2cc3c(-c4ccc(C(N)=O)cc4)ccnc3[nH]2)cc1	29 µM (≈ 12.8 µg/mL)	> 10 µM	0.00158 to 0.0126 µM	0.158 µM	0.126 µM	0.0794 µM		
Cc1ccc(CN2CCOCC2)cc1-c1cc2c(-c3ccc(C(N)=O)cc3)ccnc2[nH]1	2 µM (≈ 0.853 µg/mL)	0.0316 µM	0.00158 to 0.0158 µM	> 10 µM	6.31 µM	3.16 µM		
CN(C)CCCNC(=O)c1cccc(-c2cc3c(-c4ccc(C(N)=O)cc4)ccnc3[nH]2)c1		3.98 µM	0.00251 to 0.0126 µM	3.16 µM	0.631 µM	0.126 µM		
COc1ccccc1Nc1nccc(-c2ccc(C(N)=O)cc2)n1	< 1 µM	> 10 µM	0.1 to 1.26 µM		2 µM		> 10 µM	> 25.1 µM
CS(=O)(=O)Nc1cccc(-c2cc3c(-c4ccc(C(N)=O)cc4)ccnc3[nH]2)c1	13 µM (≈ 5.28 µg/mL)	3.16 µM	0.00316 to 0.0126 µM	1.26 µM	0.2 µM	0.158 µM		
COc1ccc(-c2ccccc2)cc1Nc1nccc(-c2ccc(C(N)=O)cc2)n1	7 µM (≈ 2.78 µg/mL)	> 10 µM	0.0126 to 0.251 µM		> 10 µM		7.94 µM	> 25.1 µM
COc1ccccc1-c1cc2c(-c3ccc(C(N)=O)cc3)ccnc2[nH]1	16 µM (≈ 5.49 µg/mL)	0.794 µM	0.00316 to 0.02 µM	1.58 µM	0.158 µM	0.158 µM		
Cc1ccc(CN2CCOCC2)cc1-c1cc2c(-c3ccc(C(N)=O)c(C(C)C)c3)ccnc2[nH]1	1 µM (≈ 0.469 µg/mL)	0.2 µM	0.00158 to 0.02 µM	> 10 µM	0.631 µM	0.158 µM		
COc1ccccc1Nc1ncc(F)c(-c2ccc(C(N)=O)c(C(C)C)c2)n1	11 µM (≈ 4.18 µg/mL)	3.16 µM	0.0398 to 0.316 µM		3.16 µM		> 10 µM	7.94 µM
Cc1ccc(-c2ccccc2)cc1Nc1nccc(-c2ccc(C(N)=O)cc2)n1	4 µM (≈ 1.52 µg/mL)	3.98 µM	0.0316 to 0.501 µM		> 10 µM		> 10 µM	> 25.1 µM
Cc1c(OCCN2CCOCC2)cccc1-c1cc2c(-c3ccc(C(N)=O)cc3)ccnc2[nH]1	17 µM (≈ 7.76 µg/mL)	0.251 µM	0.002 to 0.0158 µM	3.16 µM	0.251 µM	0.158 µM		
O=C(O)c1ccc(-c2ccnc(Nc3cccc(-c4ccccc4)c3)n2)cc1	14 µM (≈ 5.14 µg/mL)	7.94 µM	0.00794 to 0.1 µM		0.398 µM		0.0126 µM	0.398 µM
COc1ccccc1Nc1nccc(-c2ccc(C(N)=O)c(C(C)C)c2)n1	10 µM (≈ 3.62 µg/mL)	> 10 µM	0.0631 to 1.58 µM		1.58 µM		2.51 µM	> 25.1 µM
Cc1c(CN2CCOCC2)cccc1-c1cc2c(-c3ccc(C(N)=O)cc3)ccnc2[nH]1	18 µM (≈ 7.68 µg/mL)	0.2 µM	0.00158 to 0.0126 µM	1.26 µM	0.316 µM	0.1 µM		
CS(=O)(=O)Nc1ccc(-c2cc3c(-c4ccc(C(N)=O)cc4)ccnc3[nH]2)cc1	5 µM (≈ 2.03 µg/mL)	0.316 µM	0.002 to 0.0126 µM	0.316 µM	0.0631 µM	0.0316 µM		
COc1ccccc1Nc1nccc(-c2ccc(C(=O)O)cc2)n1	> 444 µM	> 10 µM	0.2 to 1.58 µM		5.01 µM		3.98 µM	> 25.1 µM
NC(=O)c1ccc(-c2ccnc(Nc3cccc(-c4ccccc4)c3)n2)cc1	3 µM (≈ 1.1 µg/mL)	0.631 µM	0.00794 to 0.0251 µM		1 µM		0.1 µM	0.0316 µM
COc1ccccc1Nc1ncc(Cl)c(-c2ccc(C(N)=O)c(C(C)C)c2)n1	5 µM (≈ 1.98 µg/mL)	> 10 µM	0.158 to 1.58 µM		> 10 µM		6.31 µM	20 µM
COc1ccccc1Nc1nccc(-c2ccc(C(=O)O)c(C(C)C)c2)n1	> 367 µM	1 µM	0.002 µM		3.16 µM		1.58 µM	15.8 µM
NC(=O)c1ccc(-c2ccnc(Nc3cc(-c4ccccc4)ccc3F)n2)cc1	3 µM (≈ 1.15 µg/mL)	7.94 µM	0.02 µM		> 10 µM		> 10 µM	2.51 µM
COc1ccccc1Nc1ncc(F)c(-c2ccc(C(=O)O)c(C(C)C)c2)n1	97 µM (≈ 37 µg/mL)	0.398 µM	0.001 to 0.00794 µM		3.16 µM		6.31 µM	7.94 µM
CN(C)Cc1ccc(-c2cc3c(-c4ccc(C(N)=O)cc4)ccnc3[nH]2)cc1	157 µM (≈ 58.2 µg/mL)	0.158 µM	0.00316 to 0.0251 µM	0.316 µM	0.0794 µM	0.0794 µM		
Cc1ccc(OCCN2CCOCC2)cc1-c1cc2c(-c3ccc(C(N)=O)cc3)ccnc2[nH]1	17 µM (≈ 7.76 µg/mL)		0.002 to 0.0316 µM	3.98 µM	0.158 µM	0.2 µM		
Cc1cc(CN2CCOCC2)ccc1-c1cc2c(-c3ccc(C(N)=O)cc3)ccnc2[nH]1	18 µM (≈ 7.68 µg/mL)	2 µM	0.00794 to 0.0251 µM	3.98 µM	0.631 µM	0.126 µM		
